The values that follow come from ChEMBL document CHEMBL1145109, “Discovery of 4-benzoyl-1-[(4-methoxy-1H- pyrrolo[2,3-b]pyridin-3-yl)oxoacetyl]-2- (R)-methylpiperazine (BMS-378806): a novel HIV-1 attachment inhibitor that interferes with CD4-gp120 interactions” (J Med Chem, 2003).

Molecules are shown by their SMILES.

Data set [1] can be described thus: Oral bioavailability after peroral administration of 5(mg/kg) polyethelene glycol in rat was determined. The format is ADME, organism-based. As to conditions: in vivo. Summed up: (§1)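 Given to rat, dog and cynomolgus monkey as a solution in poly(ethylene glycol) 400/ethanol (90:10 v/v), by intravenous and oral (po) dosing. The iv/po dose pairs in mg/kg were 5/5 or 1/5 in rat and 2/10 or 0.67/3.4 in dog and monkey. Plasma sampling gave Fpo (%), oral Cmax (µM), CLtot (mL/min/kg) and Vss (L/kg).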

A short description of data set [2]: The total clearance time in dog was determined. As to conditions: in vivo, read-out: CLtotal. The format is ADME, organism-based, Canis lupus familiaris. Summed up: as §1
Data set [3] is described as follows: The total clearance time in monkey was determined. The format is ADME, organism-based. As to conditions: simiiformes, in vivo; read-out: CLtotal. In a few lines: as §1
A short description of data set [4]: The total clearance time in rat was determined. The format is ADME, organism-based. The conditions noted are these: in vivo, read-out: CLtotal. In a few lines: as §1
The nature of data set [5]: Oral bioavailability after paroral administration of 10 (mg/kg) polyethelene glycol in dog was determined. The format is ADME, organism-based, Canis lupus familiaris. As to conditions: in vivo. In a few lines: as §1
The nature of data set [6]: Oral bioavailability after paroral administration of 10 (mg/kg) polyethelene glycol in monkey was determined. The format is ADME, organism-based. As to conditions: primates, in vivo. Summed up:
as §1

A short description of data set [7]: The maximum plasma concentration of compound after paroral administration of 10 (mg/kg) polyethelene glycol in monkey was determined. The format is ADME, organism-based. On the set-up: dose 10 mg/kg, route oral. As to conditions: simiiformes, po. In a few lines: as §1
Data set [8] in a line: The maximum plasma concentration of compound after peroral administration of 5(mg/kg) polyethelene glycol in rat was determined. Format: ADME, organism-based. Set-up: dose 5 mg/kg, route oral. The conditions noted are these: po. Summed up:
as §1

Data set [9] in a line: The volume of distribution of compound a was determined in dog. As to conditions: in vivo, read-out: Vss. The format is ADME, organism-based, Canis lupus familiaris. In a few lines:
as §1

Data set [10] in a line: The volume of distribution of compound was determined in monkey. The format is ADME, organism-based. As to conditions: simiiformes, in vivo; read-out: Vss. In a few lines:
as §1

Data set [11] can be described thus: The volume of distribution of compound was determined in rat. Format: ADME, organism-based. As to conditions: in vivo, read-out: Vss. Summed up: as §1
The test system of data set [12] is Human immunodeficiency virus 1. Put plainly: Cytotoxicity activity of compound against BAl (M) Macrophage tropic virus that utilizes the CCR5 virus was determined. The format is functional. As to conditions: Human immunodeficiency virus 1, CCR5. In a few lines: (§2)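 CC50 in µM, measured as cytotoxicity toward the host cells used for the antiviral assays, either MT-2 or PM1 cells.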

In data set [13] the test system is Human immunodeficiency virus 1. Put plainly: Inhibitory activity of compound against BAl (M) Macrophage tropic virus that utilizes the CCR5 co-receptor was determined. The format is functional, organism-based. The conditions noted are these: Human immunodeficiency virus 1, CCR5.
The test system of data set [14] is Human immunodeficiency virus 1. Briefly: Inhibitory activity of compound in MT-2 cells against JRFL (M) Macrophage tropic virus that utilizes the CCR5 was determined. The format is functional, organism-based.
The nature of data set [15]: Cytotoxicity activity of compound in MT-2 cells against LAI (T) tropic virus that utilizes the CXCR-4 co-receptor virus was determined. The format is functional. As to conditions: MT2. Summed up:
as §2

Data set [16] is described as follows: Inhibitory activity of compound against LAI (T) tropic virus that utilizes the CXCR-4 co-receptor was determined. Format: functional.
Data set [17] can be described thus: Inhibitory activity of compound against NL4-3 (T) tropic virus that utilizes the CXCR-4 co-receptor was determined. The format is functional, nl4-3 tropic virus.
Data set [18] has as its system Human immunodeficiency virus 1. Put plainly: Inhibitory activity of compound against SF-2 (T) tropic virus that utilizes the CXCR-4 co-receptor was determined. Format: functional, organism-based, sf-2 tropic virus.
Data set [19] deals with Human immunodeficiency virus 1. Briefly: Cytotoxicity activity of compound against TLAV (dual) virus that utilizes both CXR4 and CCR5 co-receptor virus was determined. Format: functional. The conditions noted are these: Human immunodeficiency virus 1, TLAV. In a few lines:
as §2

Data set [20] is described as follows: The maximum plasma concentration of compound after paroral administration of 10 (mg/kg) polyethelene glycol in dog was determined. As to conditions: po. On the set-up: dose 10 mg/kg, route oral. The format is ADME, organism-based, Canis lupus familiaris. In a few lines: as §1
For data set [21], the system named is Human immunodeficiency virus 1. Put plainly: Inhibitory activity of compound against TLAV (dual) virus that utilizes both CXR4 and CCR5 co-receptor virus was determined. The format is functional, organism-based. As to conditions: Human immunodeficiency virus 1, TLAV.
Data set [22] concerns Human immunodeficiency virus 1. Briefly: Cytotoxicity activity of compound in PM1 cells against BAl (M) Macrophage tropic virus that utilizes the CCR5 virus was determined. The format is functional. As to conditions: Human immunodeficiency virus 1, PM1. Summed up: as §2
Data set [23] concerns Human immunodeficiency virus 1. Put plainly: Inhibitory activity of compound against SF-162 (M) Macrophage tropic virus that utilizes the CCR5 was determined. Format: functional, organism-based, sf-162 macrophage tropic virus. The conditions noted are these: Human immunodeficiency virus 1, CCR5.
Data set [24] has as its system Human immunodeficiency virus 1. Briefly: Cytotoxicity activity of compound in MT-2 cells against TLAV (dual) virus that utilizes both CXR4 and CCR5 co-receptor virus was determined. Format: functional. As to conditions: Human immunodeficiency virus 1, TLAV, MT2. In a few lines: as §2
Data set [25] is described as follows: Oral bioavailability after paroral administration of 5(mg/kg) polyethelene glycol in rat was determined. The conditions noted are these: in vivo. The format is ADME, organism-based. Summed up:
(§3)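 Oral dosing as a solution in PEG 400/ethanol (90:10 v/v). Separate iv arms were used for comparison: rat 1 mg/kg iv vs 5 mg/kg po, dog and cynomolgus monkey 0.67 mg/kg iv vs 3.4 mg/kg po. Oral bioavailability (Fpo, %) was derived from plasma exposure after oral relative to intravenous dosing.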

The nature of data set [26]: Oral bioavailability after paroral administration of 3.4(mg/kg) polyethelene glycol in dog was determined. The format is ADME, organism-based, Canis lupus familiaris. The conditions noted are these: in vivo. Summed up:
as §3

The nature of data set [27]: Oral bioavailability after paroral administration of 3.4(mg/kg) polyethelene glycol in monkey was determined. The format is ADME, organism-based. The conditions noted are these: primates, in vivo. In a few lines:
as §3

Data set [28] can be described thus: The maximum plasma concentration of compound after paroral administration of 3.4(mg/kg) polyethelene glycol in dog was determined. The format is ADME, organism-based, Canis lupus familiaris. Set-up: dose 3.4 mg/kg, route oral. As to conditions: po. Summed up:
as §1

Data set [29] can be described thus: The maximum plasma concentration of compound after paroral administration of 3.4(mg/kg) polyethelene glycol in monkey was determined. Format: ADME, organism-based. Set-up: dose 3.4 mg/kg, route oral. The conditions noted are these: simiiformes, po. Summed up: as §1
Data set [30] is described as follows: The maximum plasma concentration of compound after paroral administration of 5(mg/kg) polyethelene glycol in rat was determined. Set-up: dose 5 mg/kg, route oral. As to conditions: po. The format is ADME, organism-based. In a few lines: as §1
A short description of data set [31]: The volume of distribution of compound against rat was determined. Format: ADME, organism-based. As to conditions: in vivo, read-out: Vss. In a few lines: as §1
Data set [32] is described as follows: The volume of distribution of compound was determined in dog. The conditions noted are these: in vivo, read-out: Vss. The format is ADME, organism-based, Canis lupus familiaris. In a few lines:
as §1

Data set [33] has as its system Human immunodeficiency virus 1. Put plainly: Inhibitory activity of compound against JRFL (M) Macrophage tropic virus that utilizes the CCR5 was determined. Format: functional, organism-based. As to conditions: Human immunodeficiency virus 1, CCR5.

As to `O=C(C(=O)N1CCN(C(=O)c2ccccc2)CC1)c1c[nH]c2cccc(F)c12`, the bioavailability (in general, dose-corrected exposure relative to a reference, in per cent) in [1] came out at 9.4%; in data set [5], 100%; in [6] it was 100%. For the same compound, the results for the clearance in data set [2], in data set [3] and in data set [4] were 2.4 mL/min/kg, 3.1 mL/min/kg and 48 mL/min/kg, respectively. The Cmax (in general, the peak of the concentration-time curve) amounted to 34 µM in [7], 0.15 µM in [8] and 18 µM in [20]. The Vd came to 1.8 L/kg in data set [9], 0.24 L/kg in data set [10] and 0.99 L/kg in data set [11]. Further, the CC50 (commonly the concentration giving 50% cytotoxicity) turned out to be 52500 nM in data set [12], 146000 nM in data set [15] and 146000 nM in data set [19]. In addition, the EC50 (usually the concentration that produces a half-maximal response) in data set [13] was found to be 18.1 nM; in data set [14] it was 2.39 nM; in [16], 2.93 nM; in [17] it was 30.8 nM; in data set [18] it was 62.4 nM; in data set [21] it was 13.6 nM.
As to `O=C(C(=O)N1CCN(C(=O)c2ccccc2)CC1)c1c[nH]c2ccccc12`, the figures for the CC50 in [22], in data set [15] and in data set [24] were more than 200000 nM, 145000 nM and 145000 nM, respectively. Also, the 50% effective concentration (EC50) in data set [13] was 28700 nM; in data set [16], 86 nM; in data set [17], 5130 nM; in [23], 230 nM; in [18] it was 1030 nM; in data set [21] it was 149 nM.
As to `COc1ccnc2[nH]cc(C(=O)C(=O)N3CCN(C(=O)c4ccccc4)C[C@H]3C)c12`, the bioavailability was 19% in [25], 77% in data set [26] and 24% in data set [27]. Further, the clearance amounted to 5.2 mL/min/kg in data set [2], 10 mL/min/kg in [3] and 32 mL/min/kg in data set [4]. Further, the maximum concentration (Cmax) in [28] came to 7.4 µM; in [29], 0.51 µM; in [30] it was 0.22 µM. Also, the Vd was determined as 0.56 L/kg in [31], 0.47 L/kg in data set [32] and 0.39 L/kg in data set [10]. Besides, the cytotoxic concentration (CC50) in [22], in data set [15] and in [24] was more than 300000 nM each time. In addition, the EC50 in data set [13] was determined as 15.5 nM; in [33] it was 1.47 nM; in data set [16], 2.68 nM; in data set [17], 2.94 nM; in [23] it was 3.46 nM; in data set [18], 26.5 nM. Moreover, the concentration giving a half-maximal response (EC50) in [21] was found to be 0.85 nM.
